The results in this text go back to ChEMBL document CHEMBL1275344, “Synthesis and antimalarial assessment of a new series of orally active amino-functionalized spiro 1,2,4-trioxanes” (J Med Chem, 2010).

The source made the active and inactive calls. No cut-off for these calls is given here.

In data set [1] the test system is Plasmodium yoelii nigeriensis. Briefly: Antimalarial activity against multidrug-resistant Plasmodium yoelii nigeriensis infected in Swiss mice (Mus musculus) assessed as curated mice (Mus musculus) at 24 mg/kg, peroral for 4 days. The data set is classed as functional, organism-based. Details: dose 24 mg/kg. The procedure, abridged: (§1)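 Swiss mice of either sex (20 ± 2 g) inoculated intraperitoneally with 1 × 10⁶ MDR P. yoelii nigeriensis parasites on day 0. Five mice per dose group, dosed orally in groundnut oil (0.1 mL), in two divided doses daily from day 0 to 3. Thin blood smears read on day 4, then twice weekly to day 28. Mice without patent infection by day 28 counted as cured. β-Arteether was the positive control.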

The subject of data set [2] is Plasmodium yoelii nigeriensis. Briefly: Antimalarial activity against multidrug-resistant Plasmodium yoelii nigeriensis infected in Swiss mice (Mus musculus) assessed as curated mice (Mus musculus) at 96 mg/kg, peroral for 4 days. Format: functional, organism-based. Details: dose 96 mg/kg. The procedure, abridged:
as §1

The test system of data set [3] is Plasmodium yoelii nigeriensis. Briefly: Antimalarial activity against multidrug-resistant Plasmodium yoelii nigeriensis infected in Swiss mice (Mus musculus) assessed as curated mice (Mus musculus) at 48 mg/kg, peroral for 4 days. The data set is classed as functional, organism-based. Details: dose 48 mg/kg. Summed up:
as §1

In data set [4] the test system is Plasmodium yoelii nigeriensis. Briefly: Antimalarial activity against multidrug-resistant Plasmodium yoelii nigeriensis infected in Swiss mice (Mus musculus) assessed as suppression of parasitaemia at 48 mg/kg, peroral for 4 days relative to control. Format: functional. The conditions noted are these: route oral. Summed up:
(§2)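 Swiss mice of either sex (20 ± 2 g) infected intraperitoneally with 1 × 10⁶ MDR P. yoelii nigeriensis parasites on day 0. Five mice per dose group, given oral doses in groundnut oil, twice daily on days 0–3. Parasitaemia read from day-4 thin blood smears. Suppression = [(C − T)/C] × 100, with C and T the control and treated parasitaemia. 100% means no parasites seen in 50 oil-immersion fields.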

Data set [5] is described as follows: Lipophilicity, log P of the compound. The data set is classed as physicochemical. The conditions noted are these: octanol/water.
Data set [6] deals with Plasmodium yoelii nigeriensis. Briefly: Antimalarial activity against multidrug-resistant Plasmodium yoelii nigeriensis infected in Swiss mice (Mus musculus) assessed as suppression of parasitaemia at 24 mg/kg, peroral for 4 days relative to control. The conditions noted are these: route oral. The data set is classed as functional. The procedure, abridged:
as §2

Data set [7] concerns Plasmodium yoelii nigeriensis. Put plainly: Antimalarial activity against multidrug-resistant Plasmodium yoelii nigeriensis infected in Swiss mice (Mus musculus) assessed as suppression of parasitaemia at 96 mg/kg, perorally for 4 days relative to control. Format: functional. Particulars: route oral. Summed up:
as §2

Data set [8] has as its system Plasmodium yoelii nigeriensis. Briefly: Antimalarial activity against multidrug-resistant Plasmodium yoelii nigeriensis infected in Swiss mice (Mus musculus) assessed as curated mice (Mus musculus) at 12 mg/kg, peroral for 4 days. Format: functional, organism-based. Details: dose 12 mg/kg. The procedure, abridged:
as §1

Data set [9] concerns Plasmodium yoelii nigeriensis. Briefly: Antimalarial activity against multidrug-resistant Plasmodium yoelii nigeriensis infected in Swiss mice (Mus musculus) assessed as suppression of parasitaemia at 12 mg/kg, peroral for 4 days relative to control. The conditions noted are these: route oral. Format: functional. Summed up: as §2

Take `C=C(c1ccc2ccccc2c1)C1CCC2(CC1)COC(Nc1ccc(C(F)(F)F)cc1)OO2` (single isomer, unassigned; more polar) [listing 1 of 2 here]: the result in data set [1], in data set [2] and in data set [3] was Active.
As to `C=C(c1ccc2ccccc2c1)C1CCC2(CC1)COC(Nc1ccc(F)cc1)OO2` (stereo unspecified), the outcome in [2] was Active. Further, the Activity in data set [4], in data set [6] and in data set [7] was 100% throughout. Moreover, in [5], the logP (commonly a log measure of how a compound divides between an organic and an aqueous phase) is 5.75.
As for `C=C(c1ccc2ccc3ccccc3c2c1)C1CCC2(CC1)COC(Nc1ccc(C)cc1)OO2` (stereo unspecified), the outcome in data set [2] and in data set [3] was Active. Also, the Activity in data set [4], in data set [6] and in [7] was 100% each time. This molecule also came in with a logP in data set [5] of 7.07.
`C=C(c1ccc2ccccc2c1)C1CCC2(CC1)COC(Nc1ccc(C(F)(F)F)cc1)OO2` (single isomer, unassigned; less polar) [listing 1 of 2 here]: the result in [1], in data set [2] and in data set [3] was Active. For the same molecule, in data set [8], the outcome was inactive.
Turning to `C=C(c1ccc2ccccc2c1)C1CCC2(CC1)COC(Nc1ccc(Cl)cc1)OO2` (stereo unspecified), the outcome in data set [1] and in [8] was inactive. Also, the result in data set [2] and in data set [3] was Active. For the same molecule, the Activity in [4] came out at 100%; in data set [9] it was 60%; in [6], 100%; in [7], 100%. Besides, the logP in [5] was 6.15.
As for `CCO[C@H]1O[C@@H]2O[C@@]3(C)CC[C@H]4[C@H](C)CC[C@@H]([C@H]1C)[C@@]24OO3` [ARTEMOTIL], the result in data set [3] was Active. Further, the Activity in data set [4] and in data set [6] was 100% in each case.
With `C=C(c1ccc2ccccc2c1)C1CCC2(CC1)COC(Nc1ccc(C(F)(F)F)cc1)OO2` (single isomer, unassigned; more polar) [listing 2 of 2 here], the Activity in [9] (12 mg/kg) is on record as 100%.
As for `C=C(c1ccc2ccc3ccccc3c2c1)C1CCC2(CC1)COC(Nc1ccccc1)OO2` (stereo unspecified), the outcome in [2] was Active. Further, the Activity in data set [4], in [6] and in data set [7] was 100% each time. In data set [5], this molecule had a logP of 6.59.
In the case of `C=C(c1ccc2ccc3ccccc3c2c1)C1CCC2(CC1)COC(Nc1ccc(C(F)(F)F)cc1)OO2` (stereo unspecified), in [2], the outcome was Active. Besides, the result in [3] was inactive. Further, the Activity in [4] came out at 82.22%; in [7], 100%. The same molecule showed a logP in data set [5] of 7.51.
Regarding `C=C(c1ccc2c(c1)Cc1ccccc1-2)C1CCC2(CC1)COC(Nc1ccc(OC)cc1)OO2` (stereo unspecified), the result in data set [2] was Active. Besides, the outcome in data set [3] was inactive. In addition, the Activity in data set [4] and in data set [7] was 100% throughout. In data set [5], the logP stood at 6.2.
For `C=C(c1ccc2ccccc2c1)C1CCC2(CC1)COC(Nc1ccc(C(F)(F)F)cc1)OO2` (single isomer, unassigned; less polar) [listing 2 of 2 here], the Activity came to 100% in [4], 6.25% in data set [9] (12 mg/kg), 100% in data set [6] and 100% in data set [7]. Moreover, the logP in data set [5] is 6.51.
